How the values were obtained:
[1] = tested on: A549 lung cancer cells (FR-α−); assay: ADCC assay; type: cell-based, human; settings: Fc-ARM2 + anti-CD20, 16 h, E/T 1-8, n = 3, Fig. S7
IGROV-1 cells [2] = assay: ADCC assay; type: cell-based, human
[3] = tested on: KHYG-1/CD16a-158V NK cells co-cultured with IGROV-1 cells; assay: IFN-γ secretion from NK cells, ELISA; type: cell-based, human
[4] = tested on: KHYG-1/CD16a-158V cells co-cultured with IGROV-1 cells; assay: CD107a mobilization assay, flow cytometry; type: cell-based, human; settings: Fc-ARM2 10 nM + anti-CD20 100 nM, 6 h, E/T = 1
Method in brief: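 Human NK line KHYG-1 expressing CD16a-158V co-cultured 6 h with FR-α+ IGROV-1 ovarian adenocarcinoma cells (E/T 1) with the indicated reagents. Surface CD107a on NK cells read by flow cytometry. Mean ± SEM; two experimental repeats; one-way ANOVA with Tukey's multiple comparison test.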

IGROV-1 cells [5] = assay: Antibody recruitment / binding on cells, flow cytometry; type: cell-based, human
IGROV-1 cells (FR-α+) = assay: Antibody recruitment to cancer cells, fluorescence microscopy; type: cell-based, human; settings: Fc-ARM2 100 nM
IGROV-1 cells [6] = assay: Mouse IgG recruitment and NK cell activation; type: cell-based, human; settings: Fc-ARM2 10 nM, mouse IgG 100 nM; flow cytometry n = 4; ADCC 16 h n = 3; Fig. S11
IGROV-1 cells [7] = settings: IGROV-1 cells (EGFR/FR-α double positive); cited from earlier work
folate receptor-a (FR-α) = settings: cited from earlier work

For `CC(C)C[C@@H]1NC(=O)[C@H](Cc2c[nH]cn2)NC(=O)[C@H](Cc2c[nH]c3ccccc23)NC(=O)[C@H](C)NC(=O)[C@@H]2CSSC[C@H](NC(=O)[C@H](Cc3c[nH]c4ccccc34)NC(=O)[C@H](C(C)C)NC(=O)[C@H](CC(C)C)NC(=O)[C@H](CCC(=O)O)NC(=O)CNC1=O)C(=O)N[C@@H]([C@@H](C)O)C(=O)N[C@H](C(N)=O)CSSC[C@H](NC(=O)CCOCCOCCOCCOCCOCCOCCNC(=O)CC[C@H](NC(=O)c1ccc(NCc3cnc4nc(N)[nH]c(=O)c4n3)cc1)C(=O)O)C(=O)N[C@@H](CC(=O)O)C(=O)N2` [Fc-ARM2], the “ADCC against A549 cells” value [1] was “ADCC was not induced”, the “ADCC (% cytotoxicity) with recruited anti-CD20” value (IGROV-1 cells [2]; Fc-ARM 10 nM + anti-CD20 100 nM, 16 h, E/T 1-8, LDH assay, n = 3) was “showed clear target cell killing” and the “ADCC with increasing concentration of anti-CD20” value (IGROV-1 cells [2]; Fc-ARM 10 nM, E/T = 8, 16 h, n = 3, Fig. 4C) was “induced ADCC more effectively”. The “ADCC (% cytotoxicity) with excess FA” value (IGROV-1 cells [2]; Fc-ARM2 10 nM + anti-CD20 100 nM + FA (1 μM), 16 h) was “eliminated by excess FA”, the “ADCC with Fc fragment of anti-CD20” value (IGROV-1 cells [2]; Fc-ARM2 + Fc fragment of anti-CD20 mAb, n = 3, Fig. 4D) was “induced cytotoxicity upon recruitment by Fc-ARM2” and the “ADCC (% cytotoxicity) after 6, 8 and 16 h co-culture” value (IGROV-1 cells [2]; Fc-ARM + anti-CD20, E/T = 4, Fig. 4B) was “showed higher cytotoxicity compared with Fc-ARM1 + anti-CD20”. For the same molecule, the “IFN-γ secretion from NK cells” value ([3]; Fc-ARM2 + anti-CD20, E/T = 8, ELISA of supernatant, Fig. 3B) was “secretion of interferon-γ (IFN-γ)”, the “IFN-γ secretion from NK cells after 16 h” value ([3]; Fc-ARM + anti-CD20, E/T = 4, 16 h, Fig. S8) was “induced a higher amount of IFN-γ secretion” and the “Surface mobilization of CD107a on NK cells” value [4] was “surface mobilization of CD107a”. For the same molecule, the “Amount of recruited IgG-FITC (MFI)” value (IGROV-1 cells [5]; 10 nM Fc-ARM, increasing IgG-FITC, n = 3, Fig. 2E) was “recruited a higher amount of IgG-FITC compared with Fc-ARM1”, the “Recruitment of Fc-fluorescein (Fc-fluo) to cells” value (IGROV-1 cells (FR-α+); Fc-fluo 500 nM) was “recruited the papain-digested Fc fragment of IgG1” and the “Recruitment of IgG-FITC to cells” value (IGROV-1 cells (FR-α+); IgG-FITC 500 nM, 30 min, 4 °C) was “successfully recruited FITC-labeled human IgG (IgG-FITC) to IGROV-1 cells”. The “Recruitment of IgG-FITC to cells with excess FA” value (IGROV-1 cells (FR-α+); IgG-FITC 500 nM, FA 100 µM as competitor) was “diminished IgG-derived fluorescence” and the “Recruitment of mouse IgG and ADCC” value (IGROV-1 cells [6]) was “did not work with mouse IgG”.
For `CC(C)C[C@@H]1NC(=O)[C@H](Cc2c[nH]cn2)NC(=O)[C@H](Cc2c[nH]c3ccccc23)NC(=O)[C@H](C)NC(=O)[C@@H](NC(=O)[C@H](CC(=O)O)NC(=O)CCOCCOCCOCCOCCOCCOCCNC(=O)CC[C@H](NC(=O)c2ccc(NCc3cnc4nc(N)[nH]c(=O)c4n3)cc2)C(=O)O)CSSC[C@@H](C(=O)N[C@H](C(N)=O)[C@@H](C)O)NC(=O)[C@H](Cc2c[nH]c3ccccc23)NC(=O)[C@H](C(C)C)NC(=O)[C@H](CC(C)C)NC(=O)[C@H](CCC(=O)O)NC(=O)CNC1=O` [Fc-ARM1], the “ADCC (% cytotoxicity) after 4 h co-culture” value (IGROV-1 cells [2]; Fc-ARM + anti-CD20, 4 h, E/T 1-8, n = 3, Fig. 4A) is listed as “did not show detectable cytotoxicity”, the “Effect on ADCC activity of anti-EGFR mAb” value (IGROV-1 cells [7]) is listed as “inhibited the ADCC activity” and the “Change in MFI of fluorescein-labeled anti-EGFR mAb on cells” value (IGROV-1 cells [5]; 10 nM Fc-ARM1 added, Fig. S9A) is listed as “about a six-fold increase in MFI”.
In the case of `Nc1nc(=O)c2nc(CNc3ccc(C(=O)N[C@@H](CCC(=O)O)C(=O)O)cc3)cnc2[nH]1` [FA, folic acid], the “Affinity to FR-α” value (folate receptor-a (FR-α)) is given as “sub-nanomolar”.

Reference: publication PMC8157400 (Chemical Science, 2020)
